{"source": "paper PMC5633258", "about": "(International Journal for Parasitology: Drugs and Drug …, 2017)", "key": {"LdAI [1]": {"biological_target": "T1, LdAI (Leishmania donovani, UniProt A0A3Q8IA09)", "T1 sequence (A0A3Q8IA09 1-398)": "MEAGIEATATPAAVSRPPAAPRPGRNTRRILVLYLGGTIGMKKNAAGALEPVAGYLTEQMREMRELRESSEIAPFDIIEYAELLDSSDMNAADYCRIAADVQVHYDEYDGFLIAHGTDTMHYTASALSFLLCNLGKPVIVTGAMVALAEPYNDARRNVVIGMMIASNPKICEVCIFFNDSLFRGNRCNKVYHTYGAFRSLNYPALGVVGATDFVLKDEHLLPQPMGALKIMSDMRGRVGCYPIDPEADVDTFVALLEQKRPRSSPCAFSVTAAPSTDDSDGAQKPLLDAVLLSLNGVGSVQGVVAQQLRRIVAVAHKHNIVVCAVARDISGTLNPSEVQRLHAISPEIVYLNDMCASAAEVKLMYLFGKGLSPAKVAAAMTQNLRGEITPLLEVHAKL", "experiment": "Isothermal titration calorimetry with LdAI", "format": "binding", "conditions": "for N (Drug/LdAI) / TΔS / ΔH / ΔG: ITC, direct titration; for N (Drug/LdAI) / TΔS / ΔH: 3 μM LdAI, 298 K; for ΔG: ΔG= ΔH−TΔS", "procedure,_shortened": "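Direct ITC at 298 K in 20 mM Tris, 150 mM NaCl, pH 8.0. LdAI in the cell was titrated with test compound: one small injection, then 25 injections. Heats of dilution were normalised by buffer titrations. A single-site model with Levenberg–Marquardt nonlinear fitting gave Ka, ΔH and ΔS, and ΔG was calculated as ΔH − TΔS.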"}, "LdAI [2]": {"biological_target": "T1, LdAI", "experiment": "Fluorometric titration of ligands with LdAI", "format": "binding", "procedure,_shortened": "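Fluorometric titrations at 298 K in 20 mM Tris, 150 mM NaCl, pH 8.0. Constant enzyme was titrated with increasing ligand (Asp, Glu or test compound), with a 300 s pre-scan delay. Excitation was 274 nm and emission was recorded 290–400 nm. Kd came from a single-site specific binding fit, Y = Bmax*X/(Kd + X).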"}, "LdAI [3]": {"biological_target": "T1, LdAI", "experiment": "Competitive inhibition assay, Gln hydrolysis kinetics", "format": "biochemical", "conditions": "Gln as substrate, LdAI alone, no inhibitor"}, "[4]": {"system": "L. donovani wild type AG83 (WT) promastigotes", "experiment": "MTT survival of wild type promastigotes", "format": "cell-based", "conditions": "Leishmania donovani, 48 h", "procedure,_shortened": "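AG83 promastigotes were kept in M199 (pH 5.5) with 10% FBS. Late-exponential cells, diluted to 2 × 10^6/ml, were exposed to varying concentrations of test compound prepared in FBS-free M199 for 48, 72 and 96 h. Viability was read by MTT at 570 nm as % survival (mean, standard error, three independent experiments). IC50 came from a log(inhibitor) vs normalised response fit.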"}, "[5]": {"system": "pLP2-LdAI transfected promastigotes (WT-LdAI)", "experiment": "MTT survival of LdAI over-expressing promastigotes", "format": "cell-based, Leishmania donovani"}, "[6]": {"system": "LdAI transcript in axenic amastigotes", "experiment": "Real-time PCR of LdAI expression, axenic amastigotes", "format": "cell-based, Leishmania donovani", "conditions": "AmB treated vs untreated"}, "[7]": {"system": "LdAI transfected amastigotes (WT-LdAI)", "experiment": "MTT survival of LdAI transfected axenic amastigotes", "format": "cell-based, Leishmania donovani"}, "[8]": {"system": "LdAI transcript in promastigotes", "experiment": "Semi quantitative RT-PCR and real-time PCR of LdAI expression, promastigotes", "format": "cell-based, Leishmania donovani", "conditions": "0.125 μg/ml AmB for 8 h vs untreated"}, "[9]": {"substrate": "NC(=O)CC[C@H](N)C(=O)O", "experiment": "Competitive inhibition assay, Gln hydrolysis kinetics", "format": "biochemical, Leishmania donovani", "conditions": "other: Gln as substrate, LdAI alone, no inhibitor; pH 8.0; 25.0 °C"}}, "data": [{"molecule": "N[C@@H](CC(=O)O)C(=O)O", "note": "[Asp, L-aspartic acid]", "values": [{"measurement": "Kd", "setting": "LdAI [1]", "result": 7700, "unit": "nM"}, {"measurement": "N (Drug/LdAI)", "setting": "LdAI [1]", "result": "4.0 ± 0.7"}, {"measurement": "TΔS", "setting": "LdAI [1]", "result": 0.64, "unit": "kcal/mol"}, {"measurement": "ΔH", "setting": "LdAI [1]", "result": "-6.34 ± 0.3", "unit": "kcal/mol"}, {"measurement": "ΔG", "setting": "LdAI [1]", "result": -6.98, "unit": "kcal/mol"}, {"measurement": "Kd", "setting": "LdAI [2]", "result": "2400 ± 400", "unit": "nM"}]}, {"molecule": "N[C@@H](CCC(=O)O)C(=O)O", "note": "[Glu, L-glutamic acid]", "values": [{"measurement": "Kd", "setting": "LdAI [1]", "result": 5000, "unit": "nM"}, {"measurement": "N (Drug/LdAI)", "setting": "LdAI [1]", "result": "2.14 ± 0.6"}, {"measurement": "TΔS", "setting": "LdAI [1]", "result": -18.38, "unit": "kcal/mol"}, {"measurement": "ΔH", "setting": "LdAI [1]", "result": "-25.6 ± 1.1", "unit": "kcal/mol"}, {"measurement": "ΔG", "setting": "LdAI [1]", "result": -7.22, "unit": "kcal/mol"}, {"measurement": "Kd", "setting": "LdAI [2]", "result": "11600 ± 1300", "unit": "nM"}]}, {"molecule": "NC(=O)CC[C@H](N)C(=O)O", "note": "[Gln, L-glutamine]", "values": [{"measurement": "Vmax", "setting": "LdAI [3]", "result": "267.9 ± 7.6"}]}, {"molecule": "C[C@@H]1[C@H](O)[C@@H](C)/C=C/C=C/C=C/C=C/C=C/C=C/C=C/[C@H](O[C@@H]2O[C@H](C)[C@@H](O)[C@H](N)[C@@H]2O)C[C@@H]2O[C@](O)(C[C@@H](O)C[C@@H](O)[C@H](O)CC[C@@H](O)C[C@@H](O)CC(=O)O[C@H]1C)C[C@H](O)[C@H]2C(=O)O", "note": "[AmB, Amphotericin B]", "values": [{"measurement": "IC50", "setting": "[4]", "result": "600 ± 70", "unit": "nM"}, {"measurement": "IC50", "setting": "[5]; Leishmania donovani, 48 h", "result": "2200 ± 300", "unit": "nM"}, {"measurement": "lower IC90 in wild-type than in LdAI over-expressing parasites", "setting": "[5]; promastigote form", "result": "three"}, {"measurement": "increase in IC50, LdAI transfected vs non-transfected", "setting": "[5]; promastigotes", "result": "three"}, {"measurement": "increase in LdAI transcript expression (quantitative real time PCR)", "setting": "[6]", "result": "five"}, {"measurement": "IC50", "setting": "[7]; Leishmania donovani, 48 h", "result": "1900 ± 600", "unit": "nM"}, {"measurement": "lower IC90 in wild-type than in LdAI over-expressing parasites", "setting": "[7]; amastigote form", "result": "eight"}, {"measurement": "increase in IC50, LdAI transfected vs non-transfected", "setting": "[7]; amastigotes", "result": "eight"}, {"measurement": "enhancement in LdAI transcription (semiquantitative PCR)", "setting": "[8]", "result": 2.5, "unit": "fold"}, {"measurement": "increase in LdAI transcript expression (quantitative real time PCR)", "setting": "[8]", "result": "four"}]}, {"molecule": "LdAI (Leishmania donovani) (protein) MEAGIEATATPAAVSRPPAAPRPGRNTRRILVLYLGGTIGMKKNAAGALEPVAGYLTEQMREMRELRESSEIAPFDIIEYAELLDSSDMNAADYCRIAADVQVHYDEYDGFLIAHGTDTMHYTASALSFLLCNLGKPVIVTGAMVALAEPYNDARRNVVIGMMIASNPKICEVCIFFNDSLFRGNRCNKVYHTYGAFRSLNYPALGVVGATDFVLKDEHLLPQPMGALKIMSDMRGRVGCYPIDPEADVDTFVALLEQKRPRSSPCAFSVTAAPSTDDSDGAQKPLLDAVLLSLNGVGSVQGVVAQQLRRIVAVAHKHNIVVCAVARDISGTLNPSEVQRLHAISPEIVYLNDMCASAAEVKLMYLFGKGLSPAKVAAAMTQNLRGEITPLLEVHAKL", "values": [{"measurement": "Km", "setting": "[9]", "result": "9.5 ± 0.8", "unit": "mM"}]}]}
